The record followed here is ChEMBL document CHEMBL3526029, “Disposition and metabolism of GSK2251052 in humans: a novel boron-containing antibiotic” (Drug Metab Dispos, 2013).

Data set [1] can be described thus: Total drug recovery in healthy human at 1500 mg, iv infusion for 1 hr as single dose after 144 hrs. Type of data set: ADME, organism-based. The following applies: in vivo, read-out: Drug recovery.
Data set [2] can be described thus: Drug recovery in healthy human feces at 1500 mg, iv infusion for 1 hr as single dose after 24 hrs. Type of data set: ADME, organism-based. To be noted: read-out: Drug recovery.
A short description of data set [3]: Drug recovery in healthy human urine at 1500 mg, iv infusion for 1 hr as single dose after 168 hrs. To be noted: read-out: Drug recovery. Type of data set: ADME, organism-based.
Data set [4] can be described thus: Drug metabolism in cynomolgus monkey liver S9 fraction assessed as (S)-3-(3-(aminomethyl)-1-hydroxy-1,3-dihydrobenzo[c][1,2]oxaborol-7-yloxy)propanoicacid formation at 50 to 500 uM after 3 hrs by liquid scintillation counting in presence of NAD+ and ADH inhibitor 4-MP. Type of data set: ADME, subcellular, Macaca fascicularis. The following applies: s9, 3 h. A digest of the protocol:
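NAD+ (7.5 mM) incubations of [14C]GSK2251052 with 4 mg/ml monkey liver cytosol or liver S9 in pyrophosphate buffer included 4-MP at 0.6 mM final. Incubations ran in triplicate at 37°C. Extracts were counted by LSC and pooled for radio-HPLC.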

The nature of data set [5]: Drug recovery in healthy human feces at 1500 mg, iv infusion for 1 hr as single dose after 96 hrs. Type of data set: ADME, organism-based. The following applies: read-out: Drug recovery.
The test system of data set [6] is Plasma. Briefly: Tmax in healthy human plasma assessed as radioactivity at 1500 mg, iv infusion for 1 hr as single dose. To be noted: in vivo. The format is ADME, organism-based. In a few lines: (§1)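 Healthy men got a single 1500 mg [14C] dose by 1 h i.v. infusion. K2EDTA blood was sampled up to 336 h. Radioactivity in blood and plasma was measured by LSC, with AMS for plasma below LLQ. Parent and M3 were measured by LC/MS/MS (5–10,000 ng/ml range). Noncompartmental analysis used actual times, with t1/2 = ln2/λz and Tmax observed directly, timed from infusion start.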

Data set [7] is described as follows: Drug recovery in healthy human urine at 1500 mg, iv infusion for 1 hr as single dose after 264 hrs. The format is ADME, organism-based. To be noted: read-out: Drug recovery.
Data set [8] can be described thus: Drug recovery in healthy human feces at 1500 mg, iv infusion for 1 hr as single dose after 168 hrs. The format is ADME, organism-based. The following applies: faeces, read-out: Drug recovery.
The subject of data set [9] is Blood. Briefly: Volume of distribution at steady state in healthy human whole blood assessed as radioactivity at 1500 mg, iv infusion for 1 hr as single dose. The format is ADME, organism-based. To be noted: in vivo. A digest of the protocol: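 Healthy males got a 1500 mg [14C] dose as a 1-h IV infusion. K2EDTA blood was taken at serial times to 336 h. Radioactivity in blood and plasma was measured by LSC; plasma below 870 ng eq/ml was re-measured by accelerator mass spectrometry. Vss = CL × MRT, with CL = dose/AUC(0-∞), from noncompartmental analysis on actual times.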

Data set [10] is described as follows: Total drug recovery in healthy human at 1500 mg, iv infusion for 1 hr as single dose after 288 hrs. Type of data set: ADME, organism-based. To be noted: in vivo, read-out: Drug recovery. A digest of the protocol: (§2)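 Six healthy adult males, fasted ≥10 h, got one 1500 mg [14C]GSK2251052 dose ([…], 0.56 MBq) as a constant-rate 1-h IV infusion in 0.9% NaCl. Urine was collected at 0–6, 6–12 and 12–24 h, then in 24-h blocks to 336 h; feces in 24-h blocks. Urine was counted directly by LSC; feces were homogenized and combusted in duplicate before LSC. Cumulative recovery is given as mean % of dose.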

Data set [11] has as its system Blood. As to the kind of experiment: Half life in healthy human whole blood assessed as radioactivity at 1500 mg, iv infusion for 1 hr as single dose. The format is ADME, organism-based. The following applies: in vivo. A digest of the protocol:
as §1

Data set [12] is described as follows: Drug metabolism in healthy human urine assessed as (S)-3-(3-(aminomethyl)-1-hydroxy-1,3-dihydrobenzo[c][1,2]oxaborol-7-yloxy)propanoicacid formation at 1500 mg, iv infusion for 1 hr as single dose by mass spectrometry. The format is ADME, organism-based. The following applies: in vivo. A digest of the protocol:
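Urine was collected through 336 h after a 1500 mg [14C] i.v. 1-h infusion to six men. Samples were pooled by weight (0–120 h per subject; 120–336 h composite) and centrifuged. Profiling used HPLC (Atlantis T3, ammonium acetate pH 4.5/methanol, 30°C) with fraction radioactivity counting. Identity came from Orbitrap positive-ion accurate mass. Values were given as % dose, corrected for recovery.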

For data set [13], the system named is Plasma. Briefly: Half life in healthy human plasma assessed as radioactivity at 1500 mg, iv infusion for 1 hr as single dose. To be noted: in vivo. Type of data set: ADME, organism-based. A digest of the protocol:
as §1

A short description of data set [14]: Drug recovery in healthy human feces at 1500 mg, iv infusion for 1 hr as single dose after 216 hrs. Type of data set: ADME, organism-based. To be noted: faeces, read-out: Drug recovery.
Data set [15] is described as follows: Drug metabolism in cynomolgus monkey kidney S9 fraction assessed as (S)-3-(3-(aminomethyl)-1-hydroxy-1,3-dihydrobenzo[c][1,2]oxaborol-7-yloxy)propanoicacid formation at 50 to 500 uM after 3 hrs by liquid scintillation counting in presence of NADPH regeneration system. Type of data set: ADME, Macaca fascicularis. To be noted: s9, 3 h.
The nature of data set [16]: Drug recovery in healthy human urine assessed as total radioactivity at 1500 mg, iv infusion for 1 hr as single dose after 120 to 336 hrs by HPLC method. Type of data set: ADME, organism-based. The following applies: in vivo, in the assay text read “0 to 120 hrs” for “120 to 336 hrs”. A digest of the protocol:
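Urine pooled by weight per subject over 0–120 h; 120–336 h pools from all subjects combined into one composite. Centrifuged at ~21,000g, then supernatant profiled by HPLC (Atlantis T3, ammonium acetate pH 4.5/methanol, 30°C) with radiochemical detection plus MS identification. Results are % of dose, corrected for centrifugation recovery measured by triplicate LSC.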

A short description of data set [17]: Drug recovery in healthy human urine at 1500 mg, iv infusion for 1 hr as single dose after 96 hrs. The format is ADME, organism-based. The following applies: read-out: Drug recovery.
Data set [18] is described as follows: Drug recovery in healthy human feces assessed as total radioactivity at 1500 mg, iv infusion for 1 hr as single dose after 120 to 336 hrs by HPLC method. The format is ADME, organism-based. To be noted: in vivo, in the assay text read “0 to 120 hrs” for “120 to 336 hrs”. In a few lines: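 Feces were collected at 24-h intervals through 336 h after a 1500 mg [14C] i.v. 1-h infusion. Samples were homogenised with water and duplicate aliquots combusted for LSC. For profiling, 0–120 h pools were extracted twice with acetonitrile:methanol:water:formic acid, reconstituted, and analysed by radio-HPLC. Values were reported as % dose.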

A short description of data set [19]: Drug recovery in healthy human feces at 1500 mg, iv infusion for 1 hr as single dose after 240 hrs. The format is ADME, organism-based. The following applies: faeces, read-out: Drug recovery.
The nature of data set [20]: Drug recovery in healthy human urine at 1500 mg, iv infusion for 1 hr as single dose after 144 hrs. The format is ADME, organism-based. To be noted: read-out: Drug recovery.
A short description of data set [21]: Drug recovery in healthy human urine at 1500 mg, iv infusion for 1 hr as single dose after 120 hrs. The format is ADME, organism-based. The following applies: read-out: Drug recovery.
Data set [22] in a line: Drug metabolism in cynomolgus monkey kidney S9 fraction assessed as (S)-3-(3-(aminomethyl)-1-hydroxy-1,3-dihydrobenzo[c][1,2]oxaborol-7-yloxy)propanoicacid formation at 50 to 500 uM after 3 hrs by liquid scintillation counting in presence of NAD+. Type of data set: ADME, Macaca fascicularis. To be noted: s9, 3 h. In a few lines:
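[14C]GSK2251052 was incubated in triplicate for 1 or 3 h at 37°C with 4 mg/ml S9 (monkey liver, lung or kidney; human liver), liver cytosol or liver microsomes and 7.5 mM NAD+. Buffer was pyrophosphate at pH 7.4, 8.4 or 8.8. Controls lacked cofactor or enzyme. Reactions were quenched with acetonitrile, counted by LSC, and pooled for radio-HPLC.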

Data set [23] can be described thus: Total drug recovery in healthy human at 1500 mg, iv infusion for 1 hr as single dose after 72 hrs. Type of data set: ADME, organism-based. The following applies: in vivo, read-out: Drug recovery. A digest of the protocol: as §2
Data set [24] can be described thus: Total drug recovery in healthy human at 1500 mg, iv infusion for 1 hr as single dose after 240 hrs. Type of data set: ADME, organism-based. To be noted: in vivo, read-out: Drug recovery. A digest of the protocol:
as §2

Regarding `Cl.N[14CH2][C@H]1OB(O)c2c(OCCCO)cccc21`, the dose excreted at 144 h in data set [1] was 92.6%; in data set [20], 85.1%. Moreover, the dose excreted at 24 h in data set [2] was 0.1%. For the same compound, the dose excreted at 168 h in data set [3] came to 86.4%; in [8] it was 7.6%. Also, the Drug metabolism entry in data set [4], in data set [15] and in data set [22] was “metabolite_not_detected” in each case. Also, the figures for the dose excreted at 96 h in data set [5] and in [17] were 6.4% and 81.1%, respectively. Moreover, the Tmax (usually the time from dosing to the highest level) in the data set with Plasma [6] was determined as 0.917 h. The dose excreted at 264 h in data set [7] was determined as 89.3%. Besides, the Vdss (as a rule, the apparent volume that relates the amount in the body to the concentration in plasma or blood) with Blood [9] came out at 116 L. Further, the dose excreted at 288 h in [10] was 97.4%. Moreover, the t1/2 in the data set on Blood [11] was determined as 14.3 h; in the data set with Plasma [13], 96 h. The Drug recovery entry is recorded as “metabolite_detected” in data set [12], 83.1% in data set [16] and 6% in data set [18]. The dose excreted at 216 h in [14] worked out at 7.6%. Besides, the dose excreted at 240 h in [19] was 7.6%; in data set [24] it was 96.4%. In data set [21], the dose excreted at 120 h is 83.4%. The dose excreted at 72 h in data set [23] amounted to 81.2%.
